Where “and” joins values, the source holds several entries; their conditions need not be identical. Identical values can stand only once.

The assay concerns the target T1, Adenosine receptor A1 (Bos taurus, UniProt P28190).
T1 sequence (P28190 whole entry): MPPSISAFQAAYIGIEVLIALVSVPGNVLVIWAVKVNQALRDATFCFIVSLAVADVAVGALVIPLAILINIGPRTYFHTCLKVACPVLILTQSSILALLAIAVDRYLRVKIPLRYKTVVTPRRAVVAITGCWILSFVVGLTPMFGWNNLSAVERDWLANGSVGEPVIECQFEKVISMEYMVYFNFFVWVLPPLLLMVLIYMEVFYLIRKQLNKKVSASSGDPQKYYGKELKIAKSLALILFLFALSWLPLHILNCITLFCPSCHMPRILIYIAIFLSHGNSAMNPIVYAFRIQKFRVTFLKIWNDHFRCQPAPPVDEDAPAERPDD
The assay is described as follows: Displacement of [3H]CPX from Adenosine A1 receptor of bovine brain cerebral cortex membranes. It counts as tissue-based. Summed up:
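Competition binding at room temperature in 50 mM Tris·HCl, 0.02% CHAPS, pH 7.4. Mixture held 0.2 nM [3H]CPX, 25 µg bovine cerebral cortex membranes and 0.2 U/mL adenosine deaminase. Membranes were added to start binding, and incubation was stopped after 2 h by glass-fibre filtration. Bound radioactivity was counted by liquid scintillation. Nonspecific binding was defined with 10 µM (R)-PIA. Ki came from nonlinear curve fitting as the geometric mean (95% confidence limits) of 3-5 experiments in duplicate.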
As for `CCCn1c(=O)n(CCCF)c(=O)c2nc(C3CCCC3)[nH]c21`, affinity was put at a Ki of 0.216 nM. That is a sub-nanomolar value.
For `CCCn1c(=O)c2[nH]c(C3CCCC3)nc2n(CCC)c1=O` [1,3-DIPROPYL-8-CYCLOPENTYLXANTHINE [DPCPX]] the value was 0.155 nM and 0.17 nM.
For `CCCn1c(=O)c2nc(C3CCCC3)[nH]c2n(CCOC)c1=O` the value was 0.493 nM; for `CCCn1c(=O)n(C)c(=O)c2[nH]c(C3CCCC3)nc21`, 0.526 nM.
For `CCCn1c(=O)n(COCC)c(=O)c2[nH]c(C3CCCC3)nc21` the value was 0.286 nM; for `CCCn1c(=O)c2nc(C3CCCC3)[nH]c2n(C/C=C/I)c1=O`, 0.237 nM; for `CCCn1c(=O)c2nc(C3CCCC3)[nH]c2n(C)c1=O`, 0.31 nM.
Consider `CCCn1c(=O)n(CC(C)F)c(=O)c2[nH]c(C3CCCC3)nc21` (stereo unspecified), for which the affinity corresponds to a Ki of 1.23 nM.
The value for `CCCn1c(=O)[nH]c2nc(C3CCCC3)n(C)c2c1=O` was 149 nM; that for `CCCn1c(=O)c2nc(C3CCCC3)[nH]c2n(CCCF)c1=O` was 0.183 nM.
For `CCCn1c(=O)c2[nH]c(C3CCCC3)nc2n(CC(C)F)c1=O` (stereo unspecified) the value was 0.094 nM.
